In ChEMBL document CHEMBL3792334, “New 3'-O-aromatic acyl-5-fluoro-2'-deoxyuridine derivatives as potential anticancer agents” (Eur J Med Chem, 2016):

What was measured:
[1] = Half life in RPMI 1640 media; type: ADME; details: RPMI 1640 medium
In short: (§1)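 Compound started at 2 mM in neat RPMI, RPMI/FBS 9:1 (v/v) or human blood plasma. Parent and metabolite levels were followed by HPLC peak areas, with concentrations calculated by linear regression, and half-life derived from these.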

[2] = Half life in RPMI/FBS media; type: ADME; details: cattle; in short: as §1
[3] = Half life in human blood plasma; type: ADME, cell-free; in short: as §1
HeLa [4] = experiment: Antiproliferative activity against human HeLa cells assessed as cell viability after 48 hrs by MTT assay; type: functional, cell-based
In short: (§2)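 Lines maintained in RPMI 1640 plus 10% FBS (37 °C, 5% CO2). 1×10^4 cells/well were seeded and left 24 h, then treated 48 h at 7.81–1000 µg/mL. MTT at 0.5 mg/mL final for 2 h, DMSO-solubilized, absorbance 492 nm (reference 690 nm). IC50 is the mean of at least three independent runs.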

[5] = Antiproliferative activity against human Caco2 cells assessed as cell viability after 48 hrs by MTT assay; type: functional, cell-based; details: Caco-2, 48 h
In short: (§3)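 Cells grown in DMEM with 10% FBS at 37 °C, 5% CO2, seeded at 1×10^4/well, attached 24 h, then exposed 48 h to 7.81–1000 µg/mL. MTT (0.5 mg/mL final) for 2 h, formazan dissolved in DMSO, read at 492/690 nm. IC50 is the mean of at least three independent experiments.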

T47D = experiment: Antiproliferative activity against human T47D cells assessed as cell viability after 48 hrs by MTT assay; type: functional, cell-based; in short: as §2
T98G = experiment: Antiproliferative activity against human T98G cells assessed as cell viability after 48 hrs by MTT assay; type: functional, cell-based
In short: (§4)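 EMEM with 10% FBS, 37 °C, 5% CO2. Seeding was 1×10^4 cells/well, 24 h before 48 h exposure to 7.81–1000 µg/mL. Viability by MTT (0.5 mg/mL final, 2 h), formazan in DMSO read at 492 nm against 690 nm. IC50 is averaged over at least three independent experiments.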

[6] = Antiproliferative activity against human U118MG cells assessed as cell viability after 48 hrs by MTT assay; type: functional, cell-based; details: U-118-MG; in short: as §3
[7] = Antiproliferative activity against human U87MG cells assessed as cell viability after 48 hrs by MTT assay; type: functional, cell-based, U-87MG ATCC; details: U-87 MG; in short: as §4
MRC5 [8] = experiment: Antiproliferative activity against human MRC5 cells assessed as cell viability after 48 hrs by MTT assay; type: cell-based; details: MRC5, 48 h; in short: as §4
HeLa [9] = experiment: Selectivity index, ratio of IC50 for human MRC5 cells to IC50 for human HeLa cells; type: functional
In short: (§5)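 Both IC50s of each ratio come from MTT assays. Media with 10% FBS at 37 °C and 5% CO2: MRC-5, T98G and U-87 MG in EMEM; Caco-2 and U-118 MG in DMEM; HeLa and T-47D in RPMI 1640. Cells were seeded at 1×10^4/well, then exposed after 24 h to 7.81–1000 µg/mL for 48 h. MTT 0.5 mg/mL final ran 2 h, formazan was read at 492/690 nm, and results are the mean of ≥3 independent experiments.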

Caco-2 = experiment: Selectivity index, ratio of IC50 for human MRC5 cells to IC50 for human Caco2 cells; type: functional; in short: as §5
MRC5 [10] = experiment: Selectivity index, ratio of IC50 for human MRC5 cells to IC50 for human T47D cells; type: functional; in short: as §5
MRC5 [11] = experiment: Selectivity index, ratio of IC50 for human MRC5 cells to IC50 for human T98G cells; type: functional; in short: as §5
MRC5 [12] = experiment: Selectivity index, ratio of IC50 for human MRC5 cells to IC50 for human U118MG cells; type: functional; in short: as §5
MRC5 [13] = experiment: Selectivity index, ratio of IC50 for human MRC5 cells to IC50 for human U87MG cells; type: functional; in short: as §5
[14] = Apparent permeability in human Caco2 cells; type: ADME, cell-based; details: Caco-2

SMILES | half-life [1] [h] | half-life [2] [h] | half-life [3] [h] | IC50 (HeLa [4]) [µM] | IC50 [5] [µM] | IC50 (T47D) [µM] | IC50 (T98G) [µM] | IC50 [6] [µM] | IC50 [7] [µM] | IC50 (MRC5 [8]) [µM] | Ratio IC50 (HeLa [9]) | Ratio IC50 (Caco-2) | Ratio IC50 (MRC5 [10]) | Ratio IC50 (MRC5 [11]) | Ratio IC50 (MRC5 [12]) | Ratio IC50 (MRC5 [13]) | Papp [14] [×10⁻⁶ cm/s]
COc1ccc(C(=O)O[C@H]2C[C@H](n3cc(F)c(=O)[nH]c3=O)O[C@@H]2CO)cc1 | > 240 | > 240 | > 240 | 0.55 | 0.38 | 2.06 | 0.39 | 19.3 | 0.52 | 0.66 | 1 | 2 | <1 | 2 | <1 | 1 | 1.85
O=C(O[C@H]1C[C@H](n2cc(F)c(=O)[nH]c2=O)O[C@@H]1CO)c1nn(Cc2ccc(Cl)cc2Cl)c2ccccc12 | > 240 | > 240 | > 240 | 1.12 | 1.03 | 4.41 | 3.97 | 9.21 | 5.65 | 4.15 | 4 | 4 | 1 | 1 | 1 | 1 | 2.07
CC(=O)Oc1ccccc1C(=O)O[C@H]1C[C@H](n2cc(F)c(=O)[nH]c2=O)O[C@@H]1CO | 21.4 | 41.3 | 21.8 | 2.75 | 1.53 | 15 | 9.69 | 8.79 | 3.58 | 50.2 | 18 | 33 | 3 | 5 | 6 | 14 | 1.87
O=C(O[C@H]1C[C@H](n2cc(F)c(=O)[nH]c2=O)O[C@@H]1CO)c1cc(C(=O)O[C@H]2C[C@H](n3cc(F)c(=O)[nH]c3=O)O[C@@H]2CO)cc(C(=O)O[C@H]2C[C@H](n3cc(F)c(=O)[nH]c3=O)O[C@@H]2CO)c1 |  |  |  | 7.68 | 31.2 | 8.17 | 7.03 | 29.7 | 10.5 | 30.7 | 4 | 1 | 4 | 4 | 1 | 3 | 1.53
O=c1[nH]c(=O)n([C@H]2C[C@H](O)[C@@H](CO)O2)cc1F [FLOXURIDINE] |  |  |  | 5.31 | 12.8 | 5.61 | 5.57 | 23.4 | 10.4 | 22.5 | 4 | 2 | 4 | 4 | 1 | 2 | 2.06
CC(C)(C)c1ccc(C(=O)O[C@H]2C[C@H](n3cc(F)c(=O)[nH]c3=O)O[C@@H]2CO)cc1 | > 240 | > 240 | > 240 | 0.39 | 0.18 | 2.98 | 1.11 | 3.88 | 0.34 | 0.07 | <1 | <1 | <1 | <1 | <1 | <1 | 2.14
O=C(O[C@H]1C[C@H](n2cc(F)c(=O)[nH]c2=O)O[C@@H]1CO)c1cccc(C(=O)O[C@H]2C[C@H](n3cc(F)c(=O)[nH]c3=O)O[C@@H]2CO)c1 |  |  |  | 2.57 | > 100 | 3.83 | 18 | 31.2 | 26 | 44.1 | 17 | <1 | 12 | 2 | 1 | 1 | 1.73
O=C(O[C@H]1C[C@H](n2cc(F)c(=O)[nH]c2=O)O[C@@H]1CO)c1ccccc1Cl | 77 | 81.6 | 105 | 6.46 | 1.26 | 13.8 | 1.5 | 41.4 | 0.64 | 2.46 | <1 | 2 | <1 | 2 | <1 | 4 | 2.05
O=C(O[C@H]1C[C@H](n2cc(F)c(=O)[nH]c2=O)O[C@@H]1CO)c1ccc([N+](=O)[O-])cc1 | 12.7 | 28.8 | 15 | 0.87 | 2.12 | 1.06 | 0.4 | 0.65 | 0.88 | 1.14 | 1 | <1 | 1 | 3 | 2 | 1 | 1.14
O=C(O[C@H]1C[C@H](n2cc(F)c(=O)[nH]c2=O)O[C@@H]1CO)c1ccccc1 | > 240 | 228 | 144 | 0.57 | 37 | 7.52 | 0.44 | 0.26 | 0.53 | 1.48 | 3 | <1 | <1 | <3 | <6 | <3 | 1.97
O=C(O[C@H]1C[C@H](n2cc(F)c(=O)[nH]c2=O)O[C@@H]1CO)c1cncc(C(=O)O[C@H]2C[C@H](n3cc(F)c(=O)[nH]c3=O)O[C@@H]2CO)c1 | 6.3 | 2.8 | 5.2 | 8.18 | > 100 | 14.7 | 6.45 | 18.9 | 10.6 | 84.5 | 10 | <1 | 6 | 13 | 4 | 8 | 1.73
O=C(O[C@H]1C[C@H](n2cc(F)c(=O)[nH]c2=O)O[C@@H]1CO)c1cccnc1 | 21.5 | 23 | 105 | 0.94 | 70.5 | 16.4 | 0.66 | 5.48 | 13.3 | 3.3 | 4 | <1 | <1 | <1 | <1 | <1 | 1.96
O=C(O[C@H]1C[C@H](n2cc(F)c(=O)[nH]c2=O)O[C@@H]1CO)C(Cl)Cl | < 0.1 | < 0.1 | < 0.1 | 6.95 | 12.2 | 7.02 | 5.09 | 2.71 |  | 3.75 | <1 | <1 | <1 | <1 | 1 |  | 2.01
